Results on eleven molecules are retold here after ChEMBL document CHEMBL1124327, “Synthesis and structure-activity relationships of 2-substituted-6-(dimethylamino)-9-(4-methylbenzyl)-9H-purines with antirhinovirus activity” (J Med Chem, 1989).

The nature of assay [1]: Compound was tested for anti-rhinovirus type 1B activity in a plaque inhibition assay using monolayers of M-HeLa cells. It counts as functional, cell-based. Particulars: Homo sapiens.
The subject of assay [2] is Enterovirus. Nature of the assay: Inhibitory concentration against rhinovirus 13. Format: functional, organism-based.
Assay [3] relates to rhinovirus B14. Nature of the assay: Inhibitory concentration against rhinovirus 14. It counts as functional, organism-based, Enterovirus. Conditions: Rhinovirus B.
In assay [4] the test system is Enterovirus. Nature of the assay: Inhibitory concentration against rhinovirus 15. Format: functional, organism-based.
The subject of assay [5] is Enterovirus. In words: Inhibitory concentration against rhinovirus 16. It counts as functional, organism-based.
Assay [6] concerns Enterovirus. Nature of the assay: Inhibitory concentration against rhinovirus 18. Format: functional, organism-based.
Assay [7] has as its system Enterovirus. In words: Inhibitory concentration against rhinovirus 19. It counts as functional, organism-based.
The test system of assay [8] is Enterovirus. Nature of the assay: Inhibitory concentration against rhinovirus 1A. Format: functional, organism-based.
In assay [9] the test system is Enterovirus. In words: Inhibitory concentration against rhinovirus 4. Format: functional, organism-based.
The test system of assay [10] is Enterovirus. Nature of the assay: Inhibitory concentration against rhinovirus 5. Format: functional, organism-based.
Assay [11] has as its system Enterovirus. In words: Inhibitory concentration against rhinovirus 8. Format: functional, organism-based.
In assay [12] the test system is Enterovirus. Nature of the assay: Inhibitory concentration against rhinovirus 9. Format: functional, organism-based.
Assay [13] concerns Enterovirus. Nature of the assay: Inhibitory concentration against rhinovirus 1B. Format: functional, organism-based. In outline: (§1)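 Plaque reduction assay against rhinovirus 1B in M-HeLa cell monolayers. IC50 is the concentration giving 50% reduction of plaque formation; pI50 is taken as log (1000/IC50). A reference antiviral was run as a control.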
Assay [14] relates to Enterovirus. In words: Inhibitory concentration against rhinovirus 21. It counts as functional, organism-based.
Assay [15] has as its system Enterovirus. Nature of the assay: Inhibitory concentration against rhinovirus 3. It counts as functional, organism-based.
The subject of assay [16] is Enterovirus. Nature of the assay: Inhibitory concentration against rhinovirus 30. Format: functional, organism-based.
The test system of assay [17] is Enterovirus. In words: Inhibitory concentration against rhinovirus 31. Format: functional, organism-based.
For assay [18], the system named is Enterovirus. Nature of the assay: Inhibitory concentration against rhinovirus 29. It counts as functional, organism-based.
Assay [19] concerns Enterovirus. In words: Inhibitory concentration against Rhinovirus 2. Format: functional, organism-based.
Assay [20] deals with Enterovirus. Nature of the assay: Inhibitory concentration against Rhinovirus 12. Format: functional, organism-based.
The subject of assay [21] is Enterovirus. Nature of the assay: Inhibitory concentration against Rhinovirus 13. It counts as functional, organism-based.
Assay [22] relates to rhinovirus B14. Nature of the assay: Inhibitory concentration against Rhinovirus 14. It counts as functional, organism-based, Enterovirus. Conditions: Rhinovirus B.
Assay [23] has as its system Enterovirus. Nature of the assay: Inhibitory concentration against Rhinovirus 15. It counts as functional, organism-based.
Assay [24] has as its system Enterovirus. Nature of the assay: Inhibitory concentration against Rhinovirus 1A. Format: functional, organism-based.
Assay [25] deals with Enterovirus. In words: Inhibition of plaque formation at 8 uM concentration against Rhinovirus 5. It counts as functional, organism-based.
Assay [26] concerns Enterovirus. In words: Inhibitory concentration against Rhinovirus 9. Format: functional, organism-based.
In assay [27] the test system is Enterovirus. In words: Inhibitory concentration against Rhinovirus 1B. It counts as functional, organism-based. A digest of the protocol:
as §1

The subject of assay [28] is Enterovirus. Nature of the assay: Inhibition of plaque formation at 2.5 uM concentration against Rhinovirus 3. It counts as functional.
The species named for assay [29] is Homo sapiens. In words: Inhibition of plaque formation at 8 uM concentration. Format: functional.

The IC50 is the concentration at which inhibition is half-maximal. Lower therefore signals inhibition by little substance. `CSc1nc(N(C)C)c2ncn(Cc3ccc(C)cc3)c2n1` yielded an IC50 in assay [1] of 0.34 µM.
For `Cc1ccc(Cn2cnc3c(N(C)C)nc(N(C)C)nc32)cc1`, the IC50 was 1.1 µM in assay [1]; 13 µM in [2]; 7.9 µM in assay [3]; > 10 µM in assay [4]; > 20 µM in assay [5]; 8.3 µM in [6]. In addition, the IC50 in assay [7] is > 20 µM; in assay [8] it was < 1.2 µM; in assay [9], > 10 µM; in assay [10] it was 17.7 µM; in assay [11], 14 µM; in [12] it was 3.5 µM. For the same molecule, the IC50 in assay [13] was 1.1 µM; in assay [14], > 20 µM; in [15], > 10 µM; in [16] it was 2.9 µM; in assay [17], 15.1 µM; in assay [18], 4.9 µM. It took 3.1 µM to reach half-maximal inhibition in assay [19] (IC50).
Consider `Cc1ccc(Cn2cnc3c(N(C)C)nc(F)nc32)cc1`, for which the IC50 in assay [1] worked out at 0.34 µM.
Still for that read-out and setting: for `Cc1ccc(Cn2cnc3c(N(C)C)nc(N)nc32)cc1` the value was 31 µM.
Usually Inhibition stands for the share of the control response that was lost under treatment. High values mean a response far below the control, low ones a response near the control. The term inhibition denotes how much of the control response was suppressed. With `Cc1ccc(Cn2cnc3c(N(C)C)nc(C(F)(F)F)nc32)cc1`, the IC50 is 0.03 µM in [1]; 2.6 µM in [20]; 2.6 µM in assay [21]; 1.2 µM in [22]; 1 µM in assay [23]; 0.1 µM in [24]. Besides, the results for the IC50 in assay [26], in [27] and in assay [19] were 0.35 µM, 0.03 µM and 5.7 µM, respectively. The molecule also displayed an Inhibition in [25] of 18%. This molecule also yielded an inhibition at 2.5 µM in assay [28] of 43%.
As to `Cc1ccc(Cn2cnc3c(N(C)C)nc(S(C)(=O)=O)nc32)cc1`, the IC50 in [1] stood at 25 µM. The molecule also displayed an inhibition in assay [29] of 24%.
Turning to `Cc1ccc(Cn2cnc3c(N(C)C)ncnc32)cc1`, 8.6 µM corresponded to half-maximal inhibition in [1] (IC50).
`Cc1ccc(Cn2cnc3c(N(C)C)nc(Cl)nc32)cc1` came in with an IC50 in [1] of 0.08 µM.
The same measure, in the same setting: under `CNc1nc(N(C)C)c2ncn(Cc3ccc(C)cc3)c2n1` stands 4.7 µM; under `CCc1nc(N(C)C)c2ncn(Cc3ccc(C)cc3)c2n1`, 2.3 µM.
Still for that read-out and setting: under `Cc1ccc(Cn2cnc3c(N(C)C)nc(C)nc32)cc1` stands 0.8 µM.
